# Most compounds without a hit are left out; they make up all but 1.8% or so of the library.
# Statin myotox sup: suppressors of statin myotoxicity in C2C12 myotubes, primary screen, cell-based, single point, plate reader; C2C12 myotubes + simvastatin, ATP luminescence, 48 h; scaled: DMSO 0, geranylgeraniol control 100; rescue of ATP level, % at 7.49 µM; 330,000 tested, 0.78% active; AID 602340, 2012;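 active means mean ATP rescue above about 67%, or every replicate alone reaching that limit, limit read from the data, passing the limit was not always enough; inconclusive means no clear call, values can overlap the other calls; inactive means mean under the limit and some replicate under it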;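 further: myotubes were challenged with 10 µM simvastatin during compound exposure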
# Cneo AK release: Cryptococcus neoformans cell lysis inducers, primary screen, AK release luminescence, single concentration; C. neoformans lysis, adenylate kinase release luminescence, 4 h; normalised: neutral wells 0, clomiphene wells 100; lysis activity, % at 15 µM; 360,000 tested, 0.2% active;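 active means mean lysis activity across replicates of at least 80%, whatever share of replicates individually reach that level; inactive means mean lysis activity below 80%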
#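 Assay system: log-phase C. neoformans yeast / Quantity: yeast cell density of 5 × 10^6 cells/mL / Medium: fresh YPD growth medium / Compound: single dose / Timing: static 4 h at 37 °C with compound, 1 h detection / Measured by: adenylate kinase release luminescence / Read-out: lysis from increased AK signal / Benchmarks: Clomiphene as positive lysis control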
# Efflux pump mplx: inhibitors of Candida efflux pumps in yeast, primary screen, S. cerevisiae, Nile Red, multiplex; AID 485275, 2010; inhibition, % at 10 µM; S. cerevisiae Candida pump triplex; 330,000 tested, 0.44% active;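 active means plate passing quality check with inhibition over a set limit, or well fluorescence over plate mean plus 4 SD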;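 further: Nile Red retained in pooled yeast measured as flow cytometry median fluorescence; higher means more Nile Red kept so more efflux inhibition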
# SUMO Mot1 rescue: yeast Mot1-301 growth rescue at high temperature, primary screen, SUMOylation pathway inhibitor project, S. cerevisiae, ATP luminescence, 38.5C. S. cerevisiae Mot1-301 growth rescue; percent above DMSO median, 100 means doubled. 320,000 tested, 1% active. AID 2716, 2010. growth rescue, % at 18.8 µM;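 active means every valid replicate shows activation above 250% relative to neutral control wells; inactive means the rest, any valid replicate at or below 250%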
# Numbers stand for hits; i = inactive; ? = inconclusive; nt = no result given.
SMILES,Statin myotox sup,Cneo AK release,Efflux pump mplx,SUMO Mot1 rescue
CCOC(=O)c1sc2nc(C3CC3)cc(-c3ccc(OC)cc3)c2c1N,98,i,i,i
COc1cccc(-c2ccc([C@@H]3[C@H]4CN(C(=O)NC(C)C)CCCCN4[C@H]3CO)cc2)c1,nt,i,nt,nt
C[C@@H]1CN([C@@H](C)CO)S(=O)(=O)c2ccc(C#CC3CC3)cc2O[C@H]1CN(C)CC1CCOCC1,i,87,nt,nt
Nc1nnnn1NCc1cccc(OCc2ccccc2)c1,104,i,i,i
O=C1CCCCCN1CP(=O)(O)CN1CCCCCC1=O,i,i,i,564
CCCCCCn1c(C(C)O)nc2ccccc21 (stereo not given),111,i,i,i
C=CCOC(=O)C1=C(C)Nc2ncnn2C1c1cccs1 (stereo not given),i,i,i,i
Cc1ccc(S(=O)(=O)Nc2ccc3c(c2)C(=O)N([C@H](C)CO)C[C@@H](C)[C@H](CN(C)Cc2ccc(Cl)c(Cl)c2)O3)cc1,75,i,nt,nt
C[C@@H]1CN([C@@H](C)CO)C(=O)c2cc(NS(=O)(=O)c3cccs3)ccc2O[C@@H](C)CCCCO[C@@H]1CN(C)Cc1ccc(C(F)(F)F)cc1,115.8,i,nt,nt
O=C1CCCC2=C1C(c1cccs1)Nc1ccc3ncccc3c12 (stereo not given),139,i,i,i
CN(C)CCCN(Cc1ccc2c(c1)OCO2)C(=O)NC1CCCCC1,nt,nt,i,i
CCCCNC(=O)C1(C)CCCCN1Cc1ccc(-c2ccccc2)cc1 (stereo not given),i,i,nt,nt
N#C[C@H]1[C@@H](c2ccc(-c3ccc(F)cc3)cc2)[C@H](CO)N1C(=O)Cc1ccccc1,i,i,nt,nt
CN(CCC1CCCCO1)C(=O)CCc1nnc(CCc2ccccc2)o1 (stereo not given),i,i,i,i
COc1cc(OC)cc(N2C(=O)CC(N3CCC(C(=O)N4CCCCC4)CC3)C2=O)c1 (stereo not given),i,i,i,298
CC1(C)CC(=O)C(C=Nc2cc(C(=O)c3ccccc3)ccc2N)=C(O)C1,nt,nt,i,i
CCS(=O)(=O)Nc1ccc2c(c1)C(=O)N(C)C[C@@H](OC)[C@@H](C)CN(C(C)=O)[C@@H](C)CO2,i,i,nt,nt
COc1cccc(Sc2cc(N3CCOCC3)nc(-c3ccccc3)n2)c1,nt,nt,i,i
C1CCC(OCCN2CCN(CCOC3CCCCC3)CC2)CC1,i,i,i,i
C[C@H](CO)N1C[C@H](C)[C@H](CN(C)S(C)(=O)=O)Oc2cc(C#Cc3ccccc3)ccc2S1(=O)=O,i,i,nt,nt
COc1ccccc1N1C(=O)c2ccccc2NC1c1cc(OC)c(OC)c(OC)c1 (stereo not given),i,i,i,i
CCC1SC(=NC(=O)c2ccc(Cl)c(Cl)c2)NC1=O (stereo not given),i,i,i,i
N=C1C(c2ccccc2)=C(O)CN1NC(=O)c1ccc(Cl)cc1,nt,nt,i,i
COc1ccc(C2C(C(=O)OCC(=O)Nc3ccc(C)cc3)CCC(=O)N2c2ccc(OC)cc2)cc1 (stereo not given),95,i,i,i
CCCNC(=O)C[C@@H]1CC[C@H]2[C@@H](COC[C@H](O)CN2Cc2ccccc2F)O1,i,97,nt,nt
SMILES,Statin myotox sup,Cneo AK release,Efflux pump mplx,SUMO Mot1 rescue
O=C(NCC[C@H]1CC[C@@H](NS(=O)(=O)c2cccc(Cl)c2)[C@H](CO)O1)c1cnccn1,i,i,nt,nt
COc1ccc(/C=N/NS(=O)(=O)c2ccccc2)cc1OC(=O)c1ccc(C)cc1,110,i,i,i
NC(=S)N/N=C/c1coc2ccc(Cl)cc2c1=O,nt,nt,i,324
O=C(Nc1nc2ccc(SC(F)F)cc2s1)c1ccc(NS(=O)(=O)c2ccc(F)c(F)c2)cc1,nt,i,i,622
CCOC(=O)N1CCN(C(=O)c2cc(-n3cnnc3)ccc2Cl)CC1,95,i,i,i
O=C(Nc1c(F)c(F)c(F)c(F)c1F)NC1CCCCC1,nt,i,i,698.6
CCCCc1nc(N2CCOCC2)c(C#N)c2c1COC(C)(C)C2,128,i,i,i
O=Cc1coc2c(ccc3ccccc32)c1=O,nt,nt,1.9,322
COc1ccc(-c2cc3cc4c(cc3cn2)OCO4)cc1,i,i,i,i
CC1CCN(c2c(NCC3CCC(C(=O)NCCc4ccc(Cl)cc4)CC3)c(=O)c2=O)CC1 (stereo not given),nt,nt,i,i
C[C@@H]1CN([C@@H](C)CO)C(=O)c2cccc(NS(=O)(=O)c3ccc(F)cc3)c2O[C@H]1CN(C)S(=O)(=O)c1ccc(Cl)cc1,nt,109.7,nt,nt
O=C1CN(c2nc(-c3ccccc3)c3ccccc3n2)c2ccccc2N1,nt,nt,i,i
COc1cccc(/C=N/NC(=O)Cn2nc(C)c([N+](=O)[O-])c2C)c1O,nt,i,i,i
O=C(O)C1Sc2[nH]c(=O)sc2C2c3cc(Cl)ccc3OC(=O)C12 (stereo not given),i,i,i,i
O=C(NCCN1CCOCC1)NC1(C(F)(F)F)Oc2ccc(Cl)cc2O1 (stereo not given),nt,nt,i,i
COc1cc(SC)ccc1C(=O)Nc1ccncc1,nt,nt,i,i
CC(C)NC(=O)CC1(C(=O)NCc2ccc(Cl)cc2)CCCC1,i,i,i,302
Cc1cc(C)n(C(=O)c2cc3ccccc3c(=O)o2)n1,93,i,i,i
CCC(O)CC(C(=O)NNc1ccccc1)C(=O)NNc1ccccc1 (stereo not given),nt,nt,i,268
C/C(NC(=O)c1cccc(F)c1)=C1/C(=O)C[C@@H]2[C@H]1C2(C)C,128,nt,i,i
CCC(=O)N1CC2(CC(c3cccc(NC(=O)CC(c4ccccc4)c4ccccc4)c3)=NO2)C[C@H]1C(N)=O (stereo not given in full),i,i,i,i
CC(=O)N1[C@@H](CO)[C@H](c2ccc(-c3ccccc3)cc2)[C@@H]1CNC(=O)C1CC1,i,95,nt,nt
Cc1onc(-c2ccccc2Cl)c1C(=O)NCc1nc(-c2ccccc2)no1,159,i,i,i
O=C1CSC(=Nc2ccc(F)cc2)N1,i,i,i,i
CC(=O)NC(c1cc(Cl)c2cccnc2c1O)C(C)C (stereo not given),80.7,i,i,i
SMILES,Statin myotox sup,Cneo AK release,Efflux pump mplx,SUMO Mot1 rescue
CCCc1cc(=O)oc2cc(C)cc(OCC(=O)O)c12,nt,i,i,i
CCN(CC)CCN1C(=O)c2oc3ccccc3c(=O)c2C1c1ccc(F)cc1 (stereo not given),i,i,i,i
CC(=O)OC12CC3CC(C1)C(=NO)C(C3)C2,94,i,i,i
Cc1onc(C(=O)N2CCC(C(N)=O)CC2)c1-c1ccccc1Cl,92,i,i,i
CCCOc1cccc(C(=O)O)c1,98,i,i,i
Cc1nnc(NC(=O)C2CCCN(S(=O)(=O)Cc3ccccc3)C2)s1 (stereo not given),120,i,i,i
CCOC(=O)C1=C(C(C)=O)C(c2cccnc2)C(C#N)=C(N)O1 (stereo not given),118,nt,i,i
Cn1nnc2c(sc3nc(N4CCOCC4)c4c(c32)CCCC4)c1=O,118,i,i,i

# Compound activity from PubChem BioAssay.
